From PMC5248944 (International Journal of Nanomedicine, 2017)

Experiments:
[1] = type: physicochemical; settings: 35°C, 5-FU 1.25 mg/mL in donor phase; control slope = Km
Method in brief: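 Dynamic dialysis was run at 35°C across porous cellulose (12.5 kDa cutoff). The donor held 5 mL of lyophilised-then-regenerated nanoparticles, plain drug solution, or drug with 0.25 mg/mL chitosan HCl; the receiver held 100 mL demineralised water under sink conditions. The receiver was sampled at intervals for HPLC (RP-18, 0.05 M KH2PO4/0.1% triethylamine, UV 266 nm). Ff came from the ln[(Cd/Cd0)×100]-vs-time slope; ≥3 repeats.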

[2] = Dynamic dialysis at 4°C: drug–polymer interactions in TSOH, sol state; type: physicochemical; settings: 5-FU 1.25 mg/mL, printed value is slope ×10^3
Method in brief: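 Sol-state formulations were tested by dynamic dialysis at 4°C. The donor held 5 mL of formulation; the receiver held 100 mL of 0.08 M HCl with β-glycerophosphate. Receiver drug was measured at intervals. Each day's run order was control, two formulations, then control again on the same membrane, with a fresh membrane daily. Bound fraction was taken as 1−Ff from the log-linear slope.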

slope of straight line ± standard deviation, ln[(Cd/Cd0)×100] vs t [1]: 0.841±0.029 hours | Modulus of straight-line slope (×10^3) ± SD (n=8) [2]: 5.06±0.75 1/minutes
Compound: O=c1[nH]cc(F)c(=O)[nH]1 [Control, 5-fluorouracil]
